Compound activity from PubChem.
MC4R barr agon – MC4R agonists recruiting beta-arrestin, primary screen, cell-based, luminescence, agonist arm of biased-ligand search | hit rate 0.98% among 360,000 | activation, % at 8.9 µM | Melanocortin receptor 4 (Homo sapiens), P32245 | U2OS MC4R beta-arrestin complementation; percent of melanotan II response, DMSO zero;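 active means activation above a per-plate cutoff, the mean activation of sample wells on that plate plus 3 SD, cut at about 8% in these data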
PfG6PD inh – PfG6PD enzyme inhibitors, primary screen, biochemical, fluorescence intensity, uHTS; inhibition, % at 20 µM; PfGluPho enzyme, NADPH resazurin-diaphorase fluorescence; glucose-6-phosphate dehydrogenase-6-phosphogluconolactonase (Plasmodium falciparum 3D7); hit rate 0.78% among 350,000;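 active means inhibition reaching at least a set limit at 20 µM in the primary screen, cut at about 59% in these data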;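 further: 0% = DMSO wells with substrate and 100% = DMSO wells lacking glucose-6-phosphate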
MC4R antag cAMP – MC4R antagonists of cAMP signaling, primary screen, cell-based, TR-FRET, antagonist arm of biased-ligand search. inhibition, % at 6.5 µM. Melanocortin receptor 4 (Homo sapiens), P32245. AID 540295, 2011. MC4R-expressing cells, MTII-stimulated cAMP, LANCE TR-FRET. hit rate 0.48% among 360,000;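 active means inhibition above its plate's cutoff, the mean of tested wells on that plate plus 3 SD, cut at about 29% in these data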;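 further: 0% = Melanotan II alone and 100% = Melanotan II plus saturating MCL0020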
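System: U2OS-MC4R stable cell line; Technique: Eu-cAMP/anti-cAMP TR-FRET, emission 671 nm; Repeats: single well per compound; Also added: Melanotan II; Dosing: one concentration, 6.5 µM nominal; Schedule: 30-min compound, 1-h challenge, 1-h detection, room temperature.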
Beta2AR agonist – beta2AR agonists driving receptor internalization, primary screen, cell-based, FAP fluorogen, flow cytometry; Beta-2 adrenergic receptor (Homo sapiens), P07550; response, % (concentration not given with the values); hit rate 0.43% among 340,000; Am2.2-beta2AR cells;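 active means response above a set limit, near 3 SD of response in nonfluorescent compounds, cut at about 42% in these data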
ABHD5-PLIN5 inh – ABHD5-PLIN5 interaction inhibitors, primary screen, cell lysate, split luciferase complementation, luminescence; Split G. princeps luciferase complementation, 4 h; Perilipin-5 (Homo sapiens) + 1-acylglycerol-3-phosphate O-acyltransferase ABHD5 (Homo …; hit rate 0.78% among 360,000; inhibition, % at 4 µM; AID 602281, 2012;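 active means inhibition above the mean inhibition across every tested compound plus 3 SD, cut at about 22% in these data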;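 further: 0% = DMSO only wells and the 100% control is not disclosed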
ABHD5-PLIN5 conf – ABHD5-PLIN5 interaction inhibitors, confirmation, biochemical, luminescence. hit rate 67% among 2,200. inhibition, % at 4 µM. shares compounds with ABHD5-PLIN5 inh; in the data active means inhibition above about 23%;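 further: 0% = DMSO vehicle wells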
HNF4 split-luc – HNF4 dimerization inhibitors, counter-screen for ABHD5-PLIN5 interaction inhibitor project, biochemical, split-luciferase complementation, luminescence; shares compounds with ABHD5-PLIN5 inh; inhibition, % at 4 µM; hit rate 77% among 2,200; AID 651674, 2012;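 active means mean inhibition across replicate wells exceeding the computed hit threshold, cut at about 13% in these data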;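 further: light from luciferase halves that rejoin when HNF4 fusion proteins dimerize; 0% = DMSO only wells and the 100% control is not given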
Target sequence (P41235 whole entry, looked up, the tested form may be a part): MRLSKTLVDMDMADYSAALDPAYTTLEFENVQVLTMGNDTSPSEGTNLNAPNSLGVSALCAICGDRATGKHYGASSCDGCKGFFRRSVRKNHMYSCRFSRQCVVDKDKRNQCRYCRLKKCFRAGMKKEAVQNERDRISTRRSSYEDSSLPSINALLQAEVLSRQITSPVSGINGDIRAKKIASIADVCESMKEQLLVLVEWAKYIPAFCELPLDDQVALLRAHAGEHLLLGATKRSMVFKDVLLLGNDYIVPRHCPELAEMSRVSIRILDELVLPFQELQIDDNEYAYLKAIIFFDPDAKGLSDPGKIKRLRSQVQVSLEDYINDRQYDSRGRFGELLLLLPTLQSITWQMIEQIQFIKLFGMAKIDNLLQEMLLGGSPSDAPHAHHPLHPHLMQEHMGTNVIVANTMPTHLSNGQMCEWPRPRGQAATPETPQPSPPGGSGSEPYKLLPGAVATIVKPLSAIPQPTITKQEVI
* = called active by the depositor. Shown are actives, neighbours in structure and some others; about 3% of the full set was active somewhere.

Results for C=CC(=O)N1C/C(=C/c2ccccc2)C(=O)/C(=C\c2ccccc2)C1 ?
MC4R barr agon: -1; PfG6PD inh: 33; MC4R antag cAMP: 22; Beta2AR agonist: 29; ABHD5-PLIN5 inh: 101*; ABHD5-PLIN5 conf: 103*; HNF4 split-luc: 107*

What do the screens show for `CCCCCCN1C[C@H](n2cc(C3CC3)nn2)[C@@H](O)C[C@@H]1c1ccc(OC)cc1`?
MC4R barr agon: 5; PfG6PD inh: 12; MC4R antag cAMP: 5; ABHD5-PLIN5 inh: -6

Results for O=[N+]([O-])c1ccc(Cl)cc1Sc1cccc2cccnc12 ?
MC4R barr agon: 4; PfG6PD inh: 40; MC4R antag cAMP: 4; Beta2AR agonist: -8; ABHD5-PLIN5 inh: 3

How did CC(OC(=O)CCN=C1NS(=O)(=O)c2ccccc21)C(=O)N(C)C1CCCCC1 (configuration not stated) do in these assays?
MC4R barr agon: 0; PfG6PD inh: 6; MC4R antag cAMP: 12; Beta2AR agonist: -3; ABHD5-PLIN5 inh: 13

Results for CC(C)c1ccc(Nc2n[nH]c(=S)s2)cc1 ?
ABHD5-PLIN5 inh: -12

How did CCN(CC)CCOCCOC(=O)C1(c2ccccc2)CCCC1 do in these assays?
MC4R barr agon: -2; PfG6PD inh: 3; MC4R antag cAMP: 5; Beta2AR agonist: 2; ABHD5-PLIN5 inh: 58*; ABHD5-PLIN5 conf: 77*; HNF4 split-luc: 36*

What do the screens show for `O=C1Nc2ccccc2/C1=C/C(=O)c1cccs1`?
MC4R barr agon: -1; PfG6PD inh: 1; MC4R antag cAMP: -2; Beta2AR agonist: 41; ABHD5-PLIN5 inh: 32*; ABHD5-PLIN5 conf: 57*; HNF4 split-luc: 94*

Results for CCOc1cccc2cc(-c3nnc(NCc4ccco4)s3)c(=O)oc12 ?
MC4R barr agon: 1; PfG6PD inh: 1; MC4R antag cAMP: -12; Beta2AR agonist: 22; ABHD5-PLIN5 inh: 48*; ABHD5-PLIN5 conf: 29*; HNF4 split-luc: 35*

How did Cc1nnc(SCc2ccccc2)nc1/C=C/NOCc1ccc(Cl)cc1Cl do in these assays?
MC4R barr agon: -2; PfG6PD inh: 9; MC4R antag cAMP: -5; Beta2AR agonist: 1; ABHD5-PLIN5 inh: 26*; ABHD5-PLIN5 conf: 15; HNF4 split-luc: 25*

Results for CN1C(=O)C2(Oc3ccccc3C3CC(c4ccccc4)=NN32)c2ccccc21 (configuration not stated) ?
MC4R barr agon: 2; PfG6PD inh: 9; MC4R antag cAMP: -2; Beta2AR agonist: 17; ABHD5-PLIN5 inh: -9

How did Cn1cc(Br)c(-c2cccc(NC(=O)CCC(=O)O)c2)n1 do in these assays?
MC4R barr agon: 1; PfG6PD inh: -7; MC4R antag cAMP: 6; Beta2AR agonist: -1; ABHD5-PLIN5 inh: 10

Results for COc1ccc(S(=O)(=O)N2CCC(C(=O)N(CC(C)C)C3CCS(=O)(=O)C3)CC2)cc1OC (configuration not stated) ?
MC4R barr agon: -3; PfG6PD inh: -2; MC4R antag cAMP: -4; Beta2AR agonist: -7; ABHD5-PLIN5 inh: -1

Results for O=C(O)CC(O)(CC(=O)O)C(=O)O ?
MC4R barr agon: 0; PfG6PD inh: 10; MC4R antag cAMP: -2; Beta2AR agonist: 0; ABHD5-PLIN5 inh: 23*; ABHD5-PLIN5 conf: 80*; HNF4 split-luc: 23*

How did CN(C)/N=C/C=C1\CCC/C(=C\c2ccc(F)c(F)c2)C1=O do in these assays?
MC4R barr agon: 0; PfG6PD inh: 6; MC4R antag cAMP: 2; Beta2AR agonist: 3; ABHD5-PLIN5 inh: 53*; ABHD5-PLIN5 conf: 71*; HNF4 split-luc: 73*

How did CCOC(=O)C1=C(C)NC2=C(C(=O)C(C(=O)OCC)C(c3ccco3)C2)C1c1ccccn1 (configuration not stated) do in these assays?
MC4R barr agon: -1; PfG6PD inh: -3; MC4R antag cAMP: -7; Beta2AR agonist: -4; ABHD5-PLIN5 inh: 42*; ABHD5-PLIN5 conf: 3; HNF4 split-luc: 17*

Results for CCN(C(=O)CN1C(=O)S/C(=C\C=C\c2ccccc2)C1=O)C1CCS(=O)(=O)C1 (configuration not stated) ?
MC4R barr agon: -3; PfG6PD inh: -3; MC4R antag cAMP: -6; Beta2AR agonist: -9; ABHD5-PLIN5 inh: 56*; ABHD5-PLIN5 conf: 17; HNF4 split-luc: 22*

How did COc1ccc(CCC(=O)N2CCN(S(=O)(=O)c3cccc(Cl)c3)CC2)cc1 do in these assays?
MC4R barr agon: 1; PfG6PD inh: -3; MC4R antag cAMP: 2; Beta2AR agonist: -2; ABHD5-PLIN5 inh: 7

Results for COc1ccc(Cc2nn3c(-c4cc(OC)c(OC)c(OC)c4)nnc3s2)cc1 ?
MC4R barr agon: -2; PfG6PD inh: 23; MC4R antag cAMP: -38; Beta2AR agonist: 2; ABHD5-PLIN5 inh: 0

Results for O=C(CC1S/C(=N/N=C/c2c[nH]c3ccccc23)NC1=O)Nc1ccccc1 (configuration not stated) ?
MC4R barr agon: 0; PfG6PD inh: 2; MC4R antag cAMP: 9; Beta2AR agonist: 9; ABHD5-PLIN5 inh: 23*; ABHD5-PLIN5 conf: 20; HNF4 split-luc: 11

How did COc1ccc(NC(=O)/C=C/c2ccc(Br)o2)cn1 do in these assays?
MC4R barr agon: -2; PfG6PD inh: 24; MC4R antag cAMP: -2; Beta2AR agonist: -2; ABHD5-PLIN5 inh: 6

What do the screens show for `CCSc1nc2ccccc2n1C(=O)c1ccc(S(=O)(=O)N2CCCCC2)cc1`?
MC4R barr agon: -2; PfG6PD inh: 3; MC4R antag cAMP: 3; Beta2AR agonist: 38; ABHD5-PLIN5 inh: 5

Results for CCn1c(=O)c([N+](=O)[O-])c(Cl)c2ccccc21 ?
MC4R barr agon: -3; PfG6PD inh: 22; MC4R antag cAMP: 21; Beta2AR agonist: 77*; ABHD5-PLIN5 inh: 41*; ABHD5-PLIN5 conf: 71*; HNF4 split-luc: 95*

Results for O=[N+]([O-])c1cccc(C2CC(c3ccccc3)=NN2c2ccccc2)c1 (configuration not stated) ?
MC4R barr agon: -2; PfG6PD inh: 4; MC4R antag cAMP: 2; Beta2AR agonist: 33; ABHD5-PLIN5 inh: 8

Results for CS(=O)(=O)Nc1cccc(NC(=O)C2Cc3c(-c4cccc(F)c4)ccnc3O2)c1 (configuration not stated) ?
MC4R barr agon: 1; MC4R antag cAMP: -4; ABHD5-PLIN5 inh: -8

How did C#CCN(C[C@@H]1[C@@H](OC(=O)NCC2CCCCC2)[C@@H](OC(=O)NCC2CCCCC2)Cn2c(=O)ccc(=O)n21)S(=O)(=O)c1ccc(C)cc1 do in these assays?
MC4R barr agon: -1; PfG6PD inh: 4; MC4R antag cAMP: 15; ABHD5-PLIN5 inh: 42*; ABHD5-PLIN5 conf: 57*; HNF4 split-luc: 18*
